Measurements reported in paper PMC5508980 (Molecular nutrition & food research, 2017).

How the values were obtained:
recombinant HDAC7 = molecular target: T1, recombinant HDAC7 (Homo sapiens, UniProt Q8WUI4); assay: Recombinant HDAC activity assay; type: biochemical; conditions: 2 h, read-out: % HDAC activity, Class IIa HDACs, 7
T1 sequence (Q8WUI4 1-952): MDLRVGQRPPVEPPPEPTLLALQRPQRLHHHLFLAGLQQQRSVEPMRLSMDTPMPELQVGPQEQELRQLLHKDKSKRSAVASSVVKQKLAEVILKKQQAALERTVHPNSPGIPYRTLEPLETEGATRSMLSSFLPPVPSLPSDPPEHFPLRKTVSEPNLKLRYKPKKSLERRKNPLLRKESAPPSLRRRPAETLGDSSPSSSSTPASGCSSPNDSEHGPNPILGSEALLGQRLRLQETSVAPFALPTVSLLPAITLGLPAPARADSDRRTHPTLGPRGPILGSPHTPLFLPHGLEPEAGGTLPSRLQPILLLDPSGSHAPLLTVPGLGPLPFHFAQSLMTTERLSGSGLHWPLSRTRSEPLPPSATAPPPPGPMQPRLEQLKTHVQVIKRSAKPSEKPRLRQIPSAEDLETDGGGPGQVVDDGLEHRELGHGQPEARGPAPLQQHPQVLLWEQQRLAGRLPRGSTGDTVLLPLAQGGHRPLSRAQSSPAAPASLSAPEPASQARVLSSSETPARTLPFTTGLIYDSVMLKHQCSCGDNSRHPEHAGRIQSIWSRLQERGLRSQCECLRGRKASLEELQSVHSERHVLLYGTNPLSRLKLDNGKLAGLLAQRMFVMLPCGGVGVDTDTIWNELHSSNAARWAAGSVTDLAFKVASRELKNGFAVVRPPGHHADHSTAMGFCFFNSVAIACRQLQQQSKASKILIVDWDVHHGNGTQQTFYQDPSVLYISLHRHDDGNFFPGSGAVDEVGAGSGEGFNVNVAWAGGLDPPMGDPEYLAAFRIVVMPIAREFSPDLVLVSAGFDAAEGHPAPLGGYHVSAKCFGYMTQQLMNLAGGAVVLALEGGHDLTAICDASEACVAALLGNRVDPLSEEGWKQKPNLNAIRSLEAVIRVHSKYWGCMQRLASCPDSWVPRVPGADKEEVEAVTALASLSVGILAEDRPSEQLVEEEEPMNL

recombinant HDAC3 = recombinant HDAC3 (Homo sapiens, UniProt O15379); assay: Recombinant HDAC activity assay; type: biochemical; conditions: 2 h, read-out: % HDAC activity, Class I HDACs, 3
recombinant HDAC3, sequence (O15379 whole entry): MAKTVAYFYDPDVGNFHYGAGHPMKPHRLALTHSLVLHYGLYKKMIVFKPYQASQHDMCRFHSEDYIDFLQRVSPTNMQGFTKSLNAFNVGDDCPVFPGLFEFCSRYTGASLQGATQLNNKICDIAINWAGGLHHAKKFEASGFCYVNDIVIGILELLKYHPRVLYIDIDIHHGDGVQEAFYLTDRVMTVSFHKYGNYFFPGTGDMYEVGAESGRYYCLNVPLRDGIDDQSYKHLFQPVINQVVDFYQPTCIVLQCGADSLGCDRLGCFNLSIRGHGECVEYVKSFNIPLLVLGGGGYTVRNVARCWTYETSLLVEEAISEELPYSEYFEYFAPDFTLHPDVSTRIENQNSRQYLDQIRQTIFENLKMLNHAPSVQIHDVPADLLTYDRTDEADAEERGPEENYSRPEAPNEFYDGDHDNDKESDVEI
recombinant HDAC3, sequence (Q9Y618 395-489 partner limits assumed): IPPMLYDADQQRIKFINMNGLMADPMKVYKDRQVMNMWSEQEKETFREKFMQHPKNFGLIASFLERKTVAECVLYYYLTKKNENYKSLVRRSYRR

recombinant HDAC6 = molecular target: T2, recombinant HDAC6 (Homo sapiens, UniProt Q9UBN7); assay: Recombinant HDAC activity assay; type: biochemical; conditions: 2 h, read-out: % HDAC activity, Class IIb HDACs, 6
T2 sequence (Q9UBN7 1-1215): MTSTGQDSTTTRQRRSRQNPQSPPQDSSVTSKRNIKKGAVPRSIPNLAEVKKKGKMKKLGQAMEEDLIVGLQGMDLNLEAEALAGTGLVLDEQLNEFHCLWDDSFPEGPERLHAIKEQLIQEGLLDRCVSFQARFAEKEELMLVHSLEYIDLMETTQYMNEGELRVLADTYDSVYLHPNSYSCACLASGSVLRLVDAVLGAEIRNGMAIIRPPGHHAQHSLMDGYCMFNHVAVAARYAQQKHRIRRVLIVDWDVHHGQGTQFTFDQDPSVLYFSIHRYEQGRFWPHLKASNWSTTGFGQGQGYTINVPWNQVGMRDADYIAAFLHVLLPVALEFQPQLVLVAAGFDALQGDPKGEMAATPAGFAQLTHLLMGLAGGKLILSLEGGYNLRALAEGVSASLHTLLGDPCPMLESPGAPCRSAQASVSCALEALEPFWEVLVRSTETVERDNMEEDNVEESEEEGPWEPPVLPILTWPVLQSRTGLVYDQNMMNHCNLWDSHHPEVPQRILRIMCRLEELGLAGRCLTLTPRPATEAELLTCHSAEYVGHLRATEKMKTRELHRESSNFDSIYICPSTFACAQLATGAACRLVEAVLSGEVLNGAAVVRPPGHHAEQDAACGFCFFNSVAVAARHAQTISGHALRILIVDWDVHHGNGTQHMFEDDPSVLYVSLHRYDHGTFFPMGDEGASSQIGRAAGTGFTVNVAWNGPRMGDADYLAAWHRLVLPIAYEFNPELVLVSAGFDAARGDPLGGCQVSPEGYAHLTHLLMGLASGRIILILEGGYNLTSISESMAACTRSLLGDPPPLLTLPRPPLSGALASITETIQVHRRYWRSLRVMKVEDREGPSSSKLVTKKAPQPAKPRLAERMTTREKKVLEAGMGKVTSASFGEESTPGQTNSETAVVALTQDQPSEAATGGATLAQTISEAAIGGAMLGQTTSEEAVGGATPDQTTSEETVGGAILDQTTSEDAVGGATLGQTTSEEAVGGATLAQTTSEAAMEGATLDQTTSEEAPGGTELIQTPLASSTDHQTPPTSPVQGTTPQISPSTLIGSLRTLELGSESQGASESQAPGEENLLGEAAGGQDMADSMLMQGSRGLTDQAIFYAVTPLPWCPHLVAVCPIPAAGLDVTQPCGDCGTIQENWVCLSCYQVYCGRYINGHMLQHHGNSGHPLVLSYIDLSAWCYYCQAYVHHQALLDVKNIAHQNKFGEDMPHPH

recombinant HDAC1 = recombinant HDAC1 (Homo sapiens, UniProt Q13547); assay: Recombinant HDAC activity assay; type: biochemical; conditions: 2 h, read-out: % HDAC activity, Class I HDACs, 1
recombinant HDAC1, sequence (Q13547 whole entry): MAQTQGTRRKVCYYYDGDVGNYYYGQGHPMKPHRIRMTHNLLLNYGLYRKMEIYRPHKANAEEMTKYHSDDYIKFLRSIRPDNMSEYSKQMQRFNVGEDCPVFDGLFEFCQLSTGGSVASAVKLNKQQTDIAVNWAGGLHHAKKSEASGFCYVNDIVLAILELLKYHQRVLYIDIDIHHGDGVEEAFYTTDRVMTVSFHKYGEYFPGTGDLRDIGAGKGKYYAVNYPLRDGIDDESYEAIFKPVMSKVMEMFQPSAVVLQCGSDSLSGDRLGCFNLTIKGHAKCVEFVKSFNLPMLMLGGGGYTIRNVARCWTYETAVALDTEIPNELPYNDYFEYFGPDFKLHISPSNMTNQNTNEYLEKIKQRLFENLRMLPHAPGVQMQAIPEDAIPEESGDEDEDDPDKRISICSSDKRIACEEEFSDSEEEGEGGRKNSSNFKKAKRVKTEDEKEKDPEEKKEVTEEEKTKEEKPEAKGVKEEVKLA

recombinant HDAC5 = recombinant HDAC5 (Homo sapiens, UniProt Q9UQL6); assay: Recombinant HDAC activity assay; type: biochemical; conditions: 2 h, read-out: % HDAC activity, Class IIa HDACs, 5
recombinant HDAC5, sequence (Q9UQL6 whole entry): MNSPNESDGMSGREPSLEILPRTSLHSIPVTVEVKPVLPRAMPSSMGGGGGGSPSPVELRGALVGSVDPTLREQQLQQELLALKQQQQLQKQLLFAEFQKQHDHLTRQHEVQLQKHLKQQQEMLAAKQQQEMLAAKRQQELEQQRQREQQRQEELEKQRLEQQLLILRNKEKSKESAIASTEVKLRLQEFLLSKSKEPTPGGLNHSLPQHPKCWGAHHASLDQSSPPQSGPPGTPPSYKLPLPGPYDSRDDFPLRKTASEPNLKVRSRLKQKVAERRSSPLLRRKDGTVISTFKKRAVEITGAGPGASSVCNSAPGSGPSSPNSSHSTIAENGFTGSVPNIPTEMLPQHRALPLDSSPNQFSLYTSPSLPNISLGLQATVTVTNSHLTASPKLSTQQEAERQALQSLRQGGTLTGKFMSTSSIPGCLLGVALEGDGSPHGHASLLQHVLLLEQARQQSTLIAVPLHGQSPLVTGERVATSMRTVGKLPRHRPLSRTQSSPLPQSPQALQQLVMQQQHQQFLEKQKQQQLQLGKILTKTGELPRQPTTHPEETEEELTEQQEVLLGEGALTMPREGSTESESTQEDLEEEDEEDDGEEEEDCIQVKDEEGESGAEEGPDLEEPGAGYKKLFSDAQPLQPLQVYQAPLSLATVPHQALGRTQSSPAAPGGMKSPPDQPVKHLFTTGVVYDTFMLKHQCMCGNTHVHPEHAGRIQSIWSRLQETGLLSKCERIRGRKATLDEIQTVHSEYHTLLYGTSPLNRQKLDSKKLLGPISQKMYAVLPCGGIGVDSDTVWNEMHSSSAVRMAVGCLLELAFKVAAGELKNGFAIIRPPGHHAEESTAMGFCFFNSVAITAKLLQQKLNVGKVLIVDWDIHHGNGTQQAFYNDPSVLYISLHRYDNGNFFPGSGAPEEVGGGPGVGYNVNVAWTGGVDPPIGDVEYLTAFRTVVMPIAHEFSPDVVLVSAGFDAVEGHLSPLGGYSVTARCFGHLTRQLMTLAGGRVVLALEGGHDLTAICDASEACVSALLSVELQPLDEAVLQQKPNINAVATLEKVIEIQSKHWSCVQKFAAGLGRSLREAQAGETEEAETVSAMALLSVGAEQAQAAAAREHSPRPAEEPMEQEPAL

recombinant HDAC9 = recombinant HDAC9 (Homo sapiens, UniProt Q9UKV0); assay: Recombinant HDAC activity assay; type: biochemical; conditions: 2 h, read-out: % HDAC activity, Class IIa HDACs, 9
recombinant HDAC9, sequence (Q9UKV0 whole entry): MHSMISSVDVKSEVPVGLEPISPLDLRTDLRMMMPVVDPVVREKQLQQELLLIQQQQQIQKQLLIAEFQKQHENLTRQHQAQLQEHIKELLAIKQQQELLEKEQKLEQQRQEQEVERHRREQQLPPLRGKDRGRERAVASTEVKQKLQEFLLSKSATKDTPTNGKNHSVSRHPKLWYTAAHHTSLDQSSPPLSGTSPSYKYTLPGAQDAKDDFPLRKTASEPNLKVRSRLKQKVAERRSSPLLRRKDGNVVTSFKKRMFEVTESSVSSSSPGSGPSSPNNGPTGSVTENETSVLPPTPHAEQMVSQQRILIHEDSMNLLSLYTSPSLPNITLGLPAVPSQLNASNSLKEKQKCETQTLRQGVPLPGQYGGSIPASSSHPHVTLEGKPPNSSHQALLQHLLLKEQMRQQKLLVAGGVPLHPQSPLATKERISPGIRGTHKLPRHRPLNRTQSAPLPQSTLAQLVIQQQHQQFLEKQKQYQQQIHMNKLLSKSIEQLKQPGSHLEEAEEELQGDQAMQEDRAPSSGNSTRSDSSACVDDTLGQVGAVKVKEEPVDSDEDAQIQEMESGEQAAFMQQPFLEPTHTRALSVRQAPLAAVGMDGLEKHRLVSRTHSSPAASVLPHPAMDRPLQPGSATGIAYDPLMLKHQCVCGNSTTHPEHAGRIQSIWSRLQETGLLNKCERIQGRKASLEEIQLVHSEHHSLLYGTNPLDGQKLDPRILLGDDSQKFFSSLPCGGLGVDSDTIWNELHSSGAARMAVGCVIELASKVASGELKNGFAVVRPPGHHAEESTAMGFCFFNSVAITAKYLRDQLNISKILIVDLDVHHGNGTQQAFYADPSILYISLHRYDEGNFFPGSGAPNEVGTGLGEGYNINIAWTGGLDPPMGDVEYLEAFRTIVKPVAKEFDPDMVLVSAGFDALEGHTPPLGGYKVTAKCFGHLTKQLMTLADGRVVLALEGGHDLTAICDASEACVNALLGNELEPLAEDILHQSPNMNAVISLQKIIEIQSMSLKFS

H9c2 cells = assay: Acetyl-H3K9/14 immunoblot of whole cell extract; type: cell-based, rat; conditions: H9c2 myocytes, 50 µM, 2 hours
Procedure, shortened: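 H9c2 cells were grown in DMEM with 10% FBS and treated at 90% confluence for 2 h with test compound or DMSO, with TSA as positive control. Washed in ice-cold PBS, lysed in PBS pH 7.4 with 0.5% Triton X-100 and 300 mM NaCl plus inhibitors, sonicated and clarified. SDS-PAGE, nitrocellulose, acetyl-H3K9/14 and total H3 antibodies, chemiluminescence; densitometry; ANOVA with Tukey.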

recombinant HDAC2 = recombinant HDAC2 (Homo sapiens, UniProt Q92769); assay: Recombinant HDAC activity assay; type: biochemical; conditions: 2 h, read-out: % HDAC activity, Class I HDACs, 2
recombinant HDAC2, sequence (Q92769 whole entry): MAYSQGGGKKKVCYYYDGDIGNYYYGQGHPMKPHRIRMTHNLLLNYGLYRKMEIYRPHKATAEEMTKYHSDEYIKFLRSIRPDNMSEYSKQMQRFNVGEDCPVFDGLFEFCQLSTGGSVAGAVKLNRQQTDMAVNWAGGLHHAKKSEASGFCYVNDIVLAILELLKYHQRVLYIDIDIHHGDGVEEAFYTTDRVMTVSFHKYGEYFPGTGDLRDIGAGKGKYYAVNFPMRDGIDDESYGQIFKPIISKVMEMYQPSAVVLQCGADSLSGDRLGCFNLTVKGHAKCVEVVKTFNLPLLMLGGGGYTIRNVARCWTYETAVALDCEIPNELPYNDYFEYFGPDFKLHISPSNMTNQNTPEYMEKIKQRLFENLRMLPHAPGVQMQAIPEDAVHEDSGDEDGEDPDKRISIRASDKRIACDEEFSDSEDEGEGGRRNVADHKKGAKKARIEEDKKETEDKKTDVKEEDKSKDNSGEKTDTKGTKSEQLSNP

## Cc1cc(O)c2c(c1)C(=O)c1cc(O)cc(O)c1C2=O [Emodin]
Recombinant HDAC7
  remaining activity at 50 µM: 53.1%
Recombinant HDAC3
  remaining activity at 50 µM: 35.1%
Recombinant HDAC6
  remaining activity at 50 µM: 38.8%
Recombinant HDAC1
  remaining activity at 50 µM: 35.8%
Recombinant HDAC5
  remaining activity at 50 µM: 31.4%
Recombinant HDAC9
  remaining activity at 50 µM: 34.7%
H9c2 cells
  acetylation of histone 3 on lysine 9/14 (Ac-H3 K9/14) via immunoblot: increased
Recombinant HDAC2
  remaining activity at 50 µM: 35%
